Assay results published in ChEMBL document CHEMBL2021866, “Design, synthesis, and pharmacological evaluation of benzamide derivatives as glucokinase activators” (Bioorg Med Chem, 2012).
pEC50: −log10 of the molar value.

Tested on: not listed separately
Assay: Clearance in ICR mouse at 10 mg/kg, iv
Type: ADME, organism-based
Design: dose 10 mg/kg, route intravenous
Conditions: in vivo
Procedure, shortened: (§1)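 Mice received a single iv dose of 10 mg/kg or a single po dose of 20 mg/kg. Vehicle was DMSO, tween-80 and normal saline. Plasma concentration–time data gave CL, Vss and t1/2 from the iv arm, and Cmax, Tmax, AUC0-∞ and F from the po arm. Values are the average of three runs.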

clearance [mL/min/kg]	SMILES
17.8	CC(C)=CCOc1cc(Oc2ccc(S(=O)(=O)N3CC[C@H](F)C3)cc2)cc(C(=O)Nc2ncc(F)s2)c1
3.33	CC(C)=CCOc1cc(Oc2ccc(S(=O)(=O)C3CC3)cc2)cc(C(=O)Nc2nccs2)c1

Tested on: not listed separately
Assay: Tmax in ICR mouse at 20 mg/kg, po
Type: ADME, organism-based
Design: dose 20 mg/kg, route oral
Conditions: in vivo
Procedure, shortened: as §1

Tmax [h]	SMILES
1	CC(C)=CCOc1cc(Oc2ccc(S(=O)(=O)N3CC[C@H](F)C3)cc2)cc(C(=O)Nc2ncc(F)s2)c1
1	CC(C)=CCOc1cc(Oc2ccc(S(=O)(=O)C3CC3)cc2)cc(C(=O)Nc2nccs2)c1

Molecular target: T1, Hexokinase-4 (Homo sapiens, UniProt P35557)
T1 sequence (P35557 whole entry): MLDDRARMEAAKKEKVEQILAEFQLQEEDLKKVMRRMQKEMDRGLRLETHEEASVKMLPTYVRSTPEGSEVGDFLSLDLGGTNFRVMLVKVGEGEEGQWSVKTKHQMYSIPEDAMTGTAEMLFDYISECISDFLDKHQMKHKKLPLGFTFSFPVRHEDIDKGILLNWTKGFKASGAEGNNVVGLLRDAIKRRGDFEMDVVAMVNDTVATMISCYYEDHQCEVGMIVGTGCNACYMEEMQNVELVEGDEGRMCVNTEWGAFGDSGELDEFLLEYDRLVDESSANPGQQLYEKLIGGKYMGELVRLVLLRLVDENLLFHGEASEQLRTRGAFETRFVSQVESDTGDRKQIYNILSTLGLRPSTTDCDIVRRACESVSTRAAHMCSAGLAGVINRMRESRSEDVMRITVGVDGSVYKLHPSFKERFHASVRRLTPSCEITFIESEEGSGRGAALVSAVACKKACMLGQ
Assay: Activation of human recombinant glucokinase expressed in Escherichia coli BL21(DE3) coexpressing G6PDH assessed as glucose 6-phosphate formation by spectrometric analysis
Conditions: not given

pEC50	SMILES
6.62	CC(C)=CCOc1cc(Oc2ccc(S(=O)(=O)N3CC4CCC(C3)O4)cc2)cc(C(=O)Nc2ccn(C)n2)c1
7.35	CC(C)=CCOc1cc(Oc2ccc(S(=O)(=O)N3C[C@@H](C)O[C@@H](C)C3)cc2)cc(C(=O)Nc2cc(C)n(C)n2)c1
7.05	CC(C)=CCOc1cc(Oc2ccc(S(=O)(=O)C3CC3)cc2)cc(C(=O)Nc2cc(C)n(C)n2)c1
7.00	CC(C)=CCOc1cc(Oc2ccc(S(=O)(=O)N3CC4CCC(C3)O4)cc2)cc(C(=O)Nc2nccs2)c1
6.31	COC1CCN(S(=O)(=O)c2ccc(Oc3cc(OCC=C(C)C)cc(C(=O)Nc4ccn(C)n4)c3)cc2)CC1
7.20	CC(C)=CCOc1cc(Oc2ccc(S(=O)(=O)N3C[C@@H](C)O[C@@H](C)C3)cc2)cc(C(=O)Nc2nccs2)c1
7.18	CC(C)=CCOc1cc(Oc2ccc(S(=O)(=O)N3C[C@@H](C)O[C@@H](C)C3)cc2)cc(C(=O)Nc2ncc(F)s2)c1
7.04	COC1CCN(S(=O)(=O)c2ccc(Oc3cc(OCC=C(C)C)cc(C(=O)Nc4nccs4)c3)cc2)CC1
7.32	CC(C)=CCOc1cc(Oc2ccc(S(=O)(=O)C3CC3)cc2)cc(C(=O)Nc2ncc(F)s2)c1
6.05	CC(C)=CCOc1cc(Oc2ccc(S(=O)(=O)C3CC3)cc2)cc(C(=O)Nc2nc(C(C)(C)C)cs2)c1
7.28	CC(C)=CCOc1cc(Oc2ccc(S(=O)(=O)N3CCOCC3)cc2)cc(C(=O)Nc2ncc(F)s2)c1
< 6.00	CC(C)=CCOc1cc(Oc2ccc(S(=O)(=O)C3CC3)cc2)cc(C(=O)Nc2nccn3ccnc23)c1
7.35	CC(C)=CCOc1cc(Oc2ccc(S(=O)(=O)N3CC[C@H](F)C3)cc2)cc(C(=O)Nc2ncc(F)s2)c1
7.55	CC(C)=CCOc1cc(Oc2ccc(S(=O)(=O)C3CC3)cc2)cc(C(=O)Nc2nccs2)c1

Tested on: not listed separately
Assay: Oral bioavailability in ICR mouse at 20 mg/kg
Type: ADME, organism-based
Conditions: in vivo
Procedure, shortened: as §1

bioavailability [%]	SMILES
9.5	CC(C)=CCOc1cc(Oc2ccc(S(=O)(=O)N3CC[C@H](F)C3)cc2)cc(C(=O)Nc2ncc(F)s2)c1
38.6	CC(C)=CCOc1cc(Oc2ccc(S(=O)(=O)C3CC3)cc2)cc(C(=O)Nc2nccs2)c1

Tested on: not listed separately
Assay: Volume of distribution at steady state in ICR mouse at 10 mg/kg, iv
Type: ADME, organism-based
Design: dose 10 mg/kg, route intravenous
Conditions: in vivo, read-out: Vdss
Procedure, shortened: as §1

Vd [L/kg]	SMILES
1.2	CC(C)=CCOc1cc(Oc2ccc(S(=O)(=O)N3CC[C@H](F)C3)cc2)cc(C(=O)Nc2ncc(F)s2)c1
0.28	CC(C)=CCOc1cc(Oc2ccc(S(=O)(=O)C3CC3)cc2)cc(C(=O)Nc2nccs2)c1

Tested on: not listed separately
Assay: AUC (0 to infinity) in ICR mouse at 20 mg/kg, po
Type: ADME, organism-based
Design: time infinity, dose 20 mg/kg, route oral
Conditions: plasma
Procedure, shortened: as §1

AUC(0-inf) [ng·h/mL]	SMILES
1790	CC(C)=CCOc1cc(Oc2ccc(S(=O)(=O)N3CC[C@H](F)C3)cc2)cc(C(=O)Nc2ncc(F)s2)c1
39800	CC(C)=CCOc1cc(Oc2ccc(S(=O)(=O)C3CC3)cc2)cc(C(=O)Nc2nccs2)c1

Molecular target: T2, Hexokinase-4 (Homo sapiens) (UniProt P35557)
T2 sequence (whole entry): T1 sequence (P35557 whole entry)
Assay: Ratio of EC50 for GK50 to compound for activation of human recombinant glucokinase expressed in Escherichia coli BL21(DE3) coexpressing G6PDH assessed as glucose 6-phosphate formation by spectrometric analysis
Conditions: not given
Procedure, shortened: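 EC50 obtained in the same G6PDH-coupled A340 assay of His6-tagged human GK, with GK50 run in parallel. Six compound concentrations per curve, and fold activity over DMSO control fitted to a four-parameter logistic sigmoid. Values are means of three independent experiments.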

Ratio EC50	SMILES
8	CC(C)=CCOc1cc(Oc2ccc(S(=O)(=O)C3CC3)cc2)cc(C(=O)Nc2nccs2)c1

Tested on: not listed separately
Assay: Cmax in ICR mouse at 20 mg/kg, po
Type: ADME, organism-based
Design: dose 20 mg/kg, route oral
Conditions: in vivo
Procedure, shortened: as §1

Cmax [ng/mL]	SMILES
1090	CC(C)=CCOc1cc(Oc2ccc(S(=O)(=O)N3CC[C@H](F)C3)cc2)cc(C(=O)Nc2ncc(F)s2)c1
15800	CC(C)=CCOc1cc(Oc2ccc(S(=O)(=O)C3CC3)cc2)cc(C(=O)Nc2nccs2)c1

Tested on: not listed separately
Assay: Half life in ICR mouse at 10 mg/kg, iv
Type: ADME, organism-based
Design: dose 10 mg/kg, route intravenous
Conditions: in vivo
Procedure, shortened: as §1

half-life [min]	SMILES
354	CC(C)=CCOc1cc(Oc2ccc(S(=O)(=O)N3CC[C@H](F)C3)cc2)cc(C(=O)Nc2ncc(F)s2)c1
138	CC(C)=CCOc1cc(Oc2ccc(S(=O)(=O)C3CC3)cc2)cc(C(=O)Nc2nccs2)c1

Molecular target: T2, Hexokinase-4 (Homo sapiens)
Assay: Activation of human recombinant glucokinase expressed in Escherichia coli BL21(DE3) coexpressing G6PDH assessed as glucose 6-phosphate formation by spectrometric analysis relative to control
Conditions: not given
Procedure, shortened: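 N-terminal His6-tagged human GK, expressed in E. coli BL21(DE3), purified on Ni-NTA. NADPH formation followed as rate of A340. Fold activation taken against DMSO control (100%), and maximum fold reported.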

fold change (FC)	SMILES
1.7	CC(C)=CCOc1cc(Oc2ccc(S(=O)(=O)N3CC4CCC(C3)O4)cc2)cc(C(=O)Nc2ccn(C)n2)c1
1.6	CC(C)=CCOc1cc(Oc2ccc(S(=O)(=O)N3C[C@@H](C)O[C@@H](C)C3)cc2)cc(C(=O)Nc2cc(C)n(C)n2)c1
1.5	CC(C)=CCOc1cc(Oc2ccc(S(=O)(=O)C3CC3)cc2)cc(C(=O)Nc2cc(C)n(C)n2)c1
1.7	CC(C)=CCOc1cc(Oc2ccc(S(=O)(=O)N3CC4CCC(C3)O4)cc2)cc(C(=O)Nc2nccs2)c1
1.7	COC1CCN(S(=O)(=O)c2ccc(Oc3cc(OCC=C(C)C)cc(C(=O)Nc4ccn(C)n4)c3)cc2)CC1
1.5	CC(C)=CCOc1cc(Oc2ccc(S(=O)(=O)N3C[C@@H](C)O[C@@H](C)C3)cc2)cc(C(=O)Nc2nccs2)c1
1.7	CC(C)=CCOc1cc(Oc2ccc(S(=O)(=O)N3C[C@@H](C)O[C@@H](C)C3)cc2)cc(C(=O)Nc2ncc(F)s2)c1
1.7	COC1CCN(S(=O)(=O)c2ccc(Oc3cc(OCC=C(C)C)cc(C(=O)Nc4nccs4)c3)cc2)CC1
1.8	CC(C)=CCOc1cc(Oc2ccc(S(=O)(=O)C3CC3)cc2)cc(C(=O)Nc2ncc(F)s2)c1
0.7	CC(C)=CCOc1cc(Oc2ccc(S(=O)(=O)C3CC3)cc2)cc(C(=O)Nc2nc(C(C)(C)C)cs2)c1
1.8	CC(C)=CCOc1cc(Oc2ccc(S(=O)(=O)N3CCOCC3)cc2)cc(C(=O)Nc2ncc(F)s2)c1
2.2	CC(C)=CCOc1cc(Oc2ccc(S(=O)(=O)N3CC[C@H](F)C3)cc2)cc(C(=O)Nc2ncc(F)s2)c1
2.4	CC(C)=CCOc1cc(Oc2ccc(S(=O)(=O)C3CC3)cc2)cc(C(=O)Nc2nccs2)c1

Tested on: Mus musculus
Assay: Hypoglycemic activity in ICR mouse assessed as reduction in blood glucose level at 10 mg/kg, po measured within 1 hr relative to control
Type: functional
Design: scale not given: the % may be the effect or the level left
Conditions: not given
Procedure, shortened: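 Male ICR mice, 8 weeks old, on a reversed light cycle, were fasted 2 h with water allowed and grouped by body weight. They were dosed orally with 10 mg/kg or with vehicle (0.5% carboxymethylcellulose). Blood glucose was tracked, with ΔBG taken from 0 min, and reduction expressed against vehicle within 1 h. Mean ± SEM, n = 6.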

SMILES	Activity [%]
CC(C)=CCOc1cc(Oc2ccc(S(=O)(=O)N3CC[C@H](F)C3)cc2)cc(C(=O)Nc2ncc(F)s2)c1	8.1
CC(C)=CCOc1cc(Oc2ccc(S(=O)(=O)C3CC3)cc2)cc(C(=O)Nc2nccs2)c1	5.5
